Results on 2 compounds are retold here after ChEMBL document CHEMBL4411269, “Required Immunoproteasome Subunit Inhibition Profile for Anti-Inflammatory Efficacy and Clinical Candidate KZR-616 ((2 S,3 R)- N-(( S)-3-(Cyclopent-1-en-1-yl)-1-(( R)-2-methyloxiran-2-yl)-1-oxopropan-2-yl)-3-hydroxy-3-(4-methoxyphenyl)-2-(( S)-2-(2-morpholinoacetamido)propanamido)propenamide)” (J Med Chem, 2018).

The source made the active and inactive calls. No cut-off for these calls is given here.

Data set [1] relates to Mus musculus. Kind of data set: In vivo inhibition of MECL-1 in Balb/c mouse splenocytes at 20 mg/kg, iv followed by dosing repeat on day 6, 8, 11, 13 and 15 and measured on 1 hr post last dose. The format is functional, organism-based. In short, it runs like this: (§1)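 BALB/c mice dosed iv bolus in 10% sulfobutyl ether−β-cyclodextrin/10 mM sodium citrate pH 3.5; tissues taken 1 h after administration. Splenocytes strained and red cells lysed; kidney frozen, then bead-homogenized. Hypotonic lysate (20 mM Tris pH 8, 5 mM EDTA) at 1 mg/mL (spleen) or 5 mg/mL (kidney) run in the ProCISE active-site ELISA. Background-subtracted, protein-normalized activity relative to vehicle animals; n = 3.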

In data set [2] the test system is PBMC. Kind of data set: Cytotoxicity in human PBMC assessed as reduction in cell viability at 125 nM relative to control. Particulars: 0.125 µM. Type of data set: cell-based.
Data set [3] in a line: Half life in Balb/c mouse at 2 mg/kg, iv. Particulars: in vivo. The format is ADME, organism-based. In outline: (§2)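 Female BALB/c mice aged 7−8 weeks, given 2 mg/kg iv in 25% PEG300/WFI. Cardiac blood taken at 2, 5, 10, 20, 30, 60 and 120 min postdose into sodium heparin and processed to plasma (n = 3/time point). Proteins precipitated with acetonitrile; drug measured by LC−MS/MS. Noncompartmental analysis of mean concentrations at nominal times and target doses.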

Data set [4] can be described thus: Clearance in Balb/c mouse at 2 mg/kg, iv. Particulars: in vivo. The format is ADME, organism-based. In outline: as §2
The species named for data set [5] is Mus musculus. Kind of data set: Selectivity ratio of IC50 for proteosome beta 5 in mouse A20 cells to IC50 for LMP7 in mouse A20 cells. The format is cell-based. In short, it runs like this: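 Mouse A20 B-cell lymphoma cell lysate (1 mg/mL, hypotonic 20 mM Tris pH 8, 5 mM EDTA) treated with serially diluted compound for 1 h at 25 °C. Then 5 μM biotinylated active-site probe for 2 h at 25 °C, guanidine denaturation and streptavidin bead capture. Subunit-specific antibody and HRP chemiluminescence, signal normalized to protein, IC50 from percent activity versus DMSO controls.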

Data set [6] addresses T1, Proteasome subunit beta type-9 (Homo sapiens) (UniProt P28065).
T1 sequence (whole entry): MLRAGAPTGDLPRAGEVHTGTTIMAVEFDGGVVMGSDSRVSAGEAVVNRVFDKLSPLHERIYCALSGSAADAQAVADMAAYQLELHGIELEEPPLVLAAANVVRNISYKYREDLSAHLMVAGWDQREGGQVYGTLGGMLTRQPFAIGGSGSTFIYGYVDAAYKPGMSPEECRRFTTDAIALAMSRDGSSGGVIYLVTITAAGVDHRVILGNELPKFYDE
Kind of data set: Inhibition of LMP2 in human PBMC at 125 nM in presence of KZR-504 by ELISA. On the technique in general: In an ELISA, binding on a coated surface is turned into a signal by an enzyme label.

Data set [7] has as its system PBMC. Kind of data set: Antiinflammatory activity in human PBMC assessed as reduction in anti-CD3/CD28 antibody-stimulated TNF-alpha expression at 125 nM preincubated for 1 hr followed by anti-CD3/CD28 antibody stimulation measured after 24 hrs in presence of KZR-504 by ELISA. Type of data set: functional, cell-based. In short, it runs like this:
(§3)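 Healthy-donor PBMC, thawed from cryopreservation, 250 000 cells/well in RPMI 1640/5% FBS. Pretreated 1 h at 37 °C with compound alone or combined (0.1% DMSO final), washed 4 times, then stimulated 24 h with anti-CD3 and anti-CD28 antibodies. TNFα and IFNγ in supernatants by electrochemiluminescent ELISA; expressed relative to DMSO-treated controls (n = 6).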

Data set [8] addresses T2, Proteasome subunit beta type-10 (Homo sapiens) (UniProt P40306).
T2 sequence (whole entry): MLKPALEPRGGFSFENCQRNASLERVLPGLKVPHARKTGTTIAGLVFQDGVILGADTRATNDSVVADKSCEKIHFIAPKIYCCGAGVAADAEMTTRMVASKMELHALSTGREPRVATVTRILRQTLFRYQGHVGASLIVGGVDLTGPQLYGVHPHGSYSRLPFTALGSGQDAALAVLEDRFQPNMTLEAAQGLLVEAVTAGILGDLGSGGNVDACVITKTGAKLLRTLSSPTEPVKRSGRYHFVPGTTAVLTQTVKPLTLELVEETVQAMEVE
Kind of data set: Inhibition of MECL1 in human PBMC at 125 nM in presence of KZR-504 by ELISA. In short, it runs like this:
(§4)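 Cryopreserved healthy-donor human PBMC in RPMI 1640 with 5% heat-inactivated FBS, exposed to compound (0.1% DMSO final) for 1 h at 37 °C, 5% CO2, then washed. Subunit-specific active-site occupancy read by ProCISE: biotinylated active-site probe binding, denaturation, streptavidin capture, subunit-specific antibody and HRP chemiluminescence. Signal normalized to protein and expressed relative to DMSO controls.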

Data set [9] concerns Mus musculus. Kind of data set: In vivo inhibition of LMP7 in Balb/c mouse splenocytes at 20 mg/kg, iv followed by dosing repeat on day 6, 8, 11, 13 and 15 and co-treated with 5 mg/kg, iv KZR-504 and measured on 1 hr post last dose. Type of data set: functional, organism-based. In short, it runs like this: as §1
The subject of data set [10] is PBMC. Nature of the data set: Antiinflammatory activity in human PBMC assessed as reduction in anti-CD3/CD28 antibody-stimulated TNF-alpha expression at 250 nM preincubated for 1 hr followed by anti-CD3/CD28 antibody stimulation measured after 24 hrs in presence of KZR-504 by ELISA. Type of data set: functional, cell-based. In short, it runs like this:
as §3

Data set [11] relates to PBMC. Kind of data set: Antiinflammatory activity in human PBMC assessed as reduction in anti-CD3/CD28 antibody-stimulated IFN-gamma expression at 250 nM preincubated for 1 hr followed by anti-CD3/CD28 antibody stimulation measured after 24 hrs in presence of KZR-504 by ELISA. The format is functional, cell-based. In short, it runs like this: as §3
For data set [12], the target named is T1, Proteasome subunit beta type-9 (Homo sapiens). Kind of data set: Inhibition of LMP2 in human PBMC at 250 nM by ELISA. In short, it runs like this:
as §4

By half-life is commonly meant how long it takes for the measured level to halve. By clearance is commonly meant the volume of plasma or blood freed of the substance per unit of time. As for `COc1ccc(C[C@H](NC(=O)[C@@H](C)NC(=O)[C@H]2CC[C@H](O)CC2)C(=O)N[C@@H](CC2=CCCC2)C(=O)[C@@]2(C)CO2)cc1`, the inhibition result in [1], in [6], in [8] and in [9] was “Active” each time. For the same compound, the Activity in data set [2] is listed as 30%. The compound further showed a half-life in [3] of less than 7 min. This compound showed a clearance in data set [4] greater than 73 mL/min/kg. The Ratio IC50 in data set [5] came out at 7. Also, the result in data set [7] was Active.
With `Cc1ccc(CC[C@H](NC(=O)[C@H](Cc2ccccc2)NC(=O)[C@H](CC(C)C)NC(=O)CN2CCCCCC2)C(=O)[C@@]2(C)CO2)cc1`, the result in data set [10] and in [11] was inactive. The inhibition entry in data set [12] was “Active”.
